What is called Km is the concentration of substrate that gives half-maximal velocity.

Here are results for nine compounds from publication PMC5155582 (ChemMedChem, 2016).

Each structure is given as a SMILES string.

For the first data set, the target named is T1, CYP2B6 (Homo sapiens, UniProt P20813).
T1 sequence (P20813 1-491): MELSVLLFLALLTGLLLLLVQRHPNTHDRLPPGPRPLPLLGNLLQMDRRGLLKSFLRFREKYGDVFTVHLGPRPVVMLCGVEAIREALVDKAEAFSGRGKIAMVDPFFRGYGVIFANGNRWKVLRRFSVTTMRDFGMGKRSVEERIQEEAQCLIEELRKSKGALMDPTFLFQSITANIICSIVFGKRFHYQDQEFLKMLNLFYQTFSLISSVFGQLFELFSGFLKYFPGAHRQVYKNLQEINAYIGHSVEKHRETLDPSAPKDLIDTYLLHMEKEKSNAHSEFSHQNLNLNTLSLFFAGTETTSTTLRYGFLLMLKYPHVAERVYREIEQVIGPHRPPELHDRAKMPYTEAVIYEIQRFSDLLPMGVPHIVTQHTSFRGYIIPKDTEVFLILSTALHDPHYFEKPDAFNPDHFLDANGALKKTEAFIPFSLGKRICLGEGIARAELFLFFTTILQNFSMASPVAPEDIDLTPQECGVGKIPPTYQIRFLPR
As to the kind of experiment: Product formation kinetic analysis. It is filed as in vitro ADME. Conditions: cDNA-expressed CYP2B6. An outline of the steps: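 cDNA-expressed CYP2B6 (5–20 nM) in 100 mM potassium phosphate pH 7.4 at 37 °C. Eight substrate concentrations, 0.5–100 μM (0.5–30 μM for one poorly soluble analogue); parent drug run the same way. NADPH regenerating system, 5–20 min, with linearity in enzyme and time set by pilot runs. Ice-cold acetonitrile stop. Product measured by SRM uHPLC-MS/MS or UV, without authentic standards. KM from a substrate-inhibition fit; fold change is analogue KM divided by the parent's 8-hydroxylation KM.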
Turning to `O=C1Nc2ccc(Cl)cc2[C@@](C#CC2CC2)(C(F)(F)F)O1` [EFV, (4S)-6-Chloro-4-(2-cyclopropylethynyl)-1,4-dihydro-4-(trifluoromethyl)-2H-3,1-benzoxazin-2-one, reference compound], the Michaelis constant (Km) amounted to 3.6 ± 1.7 µM.
On the same count and under the same terms, the result for `CC1Nc2ccc(Cl)cc2C(C#CC2CC2)(C(F)(F)F)O1` (stereo not drawn) [analogue 1, 6-Chloro-4-(2-cyclopropylethynyl)-1,4-dihydro-2-methyl-4-(trifluoromethyl)-2H-3,1-benzoxazine] reads approximately 1 µM.
Still for that read-out and setting: then `O=C1CC(C#CC2CC2)(C(F)(F)F)c2cc(Cl)ccc2N1` (stereo not drawn) [analogue 4, 6-Chloro-4-(cyclopropylethynyl)-3,4-dihydro-4-(trifluoromethyl)-2(1H)-quinolinone], with 14 ± 6.4 µM.

The target of another data set is T2, rat CYP2B1 (Rattus norvegicus, UniProt P00176).
T2 sequence (P00176 1-491): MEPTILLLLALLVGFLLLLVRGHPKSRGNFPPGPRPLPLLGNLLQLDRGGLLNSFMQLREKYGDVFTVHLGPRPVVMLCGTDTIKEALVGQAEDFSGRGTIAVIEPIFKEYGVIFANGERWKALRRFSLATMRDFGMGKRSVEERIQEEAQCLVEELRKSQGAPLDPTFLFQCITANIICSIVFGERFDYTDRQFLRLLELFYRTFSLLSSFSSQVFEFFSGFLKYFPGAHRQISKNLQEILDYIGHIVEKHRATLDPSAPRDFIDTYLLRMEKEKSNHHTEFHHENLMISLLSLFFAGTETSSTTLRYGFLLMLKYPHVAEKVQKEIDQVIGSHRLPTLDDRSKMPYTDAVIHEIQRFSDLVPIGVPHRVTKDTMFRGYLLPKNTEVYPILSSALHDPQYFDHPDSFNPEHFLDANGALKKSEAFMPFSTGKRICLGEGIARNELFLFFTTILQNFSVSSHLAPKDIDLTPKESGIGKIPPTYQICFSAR
As to the kind of experiment: Comparison of metabolite formation by cDNA-expressed CYP2B1 and CYP2B6. The format is in vitro ADME. Conditions: 10 nM cDNA-expressed CYP2B1, 10 μM substrate, 30 min. The essentials: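 cDNA-expressed rat CYP2B1 or human CYP2B6 systems, both with cytochrome b5 (CYP:reductase:b5 molar ratio 1:1:2 for 2B1, 1:10:2 for 2B6), 10 nM, run side by side with 10 μM substrate in 100 mM potassium phosphate pH 7.4. 5 min preincubation at 37 °C, then NADPH regenerating system for 30 min at 37 °C. Acetonitrile stop, then uHPLC-MS or uHPLC-UV (220 nm). CYP2B1 peak height normalised to mean CYP2B6 peak height (100%). Three independent experiments, mean ± SEM.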
Regarding `COc1ccc(C(=O)Nc2ccc(Cl)cc2C(O)(C#CC2CC2)C(F)(F)F)cc1` (racemic) [methoxybenzamide analogue, rac N-[4-Chloro-2-[3-cyclopropyl-1-hydroxy-1-(trifluoromethyl)-2-propynyl]phenyl]-4-methoxybenzamide], the “Metabolite formation by CYP2B1 (in words)” value was “did not form metabolites”.
In the case of `CCCC#CC1(C(F)(F)F)OC(=O)Nc2ccc(Cl)cc21` (racemic) [pentynyl analogue, rac 6-Chloro-1,4-dihydro-4-(1-pentynyl)-4-(trifluoromethyl)-2H-3,1-benzoxazin-2-one], the “Metabolite formation by CYP2B1 (in words)” value is “M4 and M5 formation”.
On the same count and under the same terms, the result for `Nc1ccc(Cl)cc1[C@](O)(C#CC1CC1)C(F)(F)F` [(R)-5-Chloro-α-(cyclopropylethynyl)-2-amino-α-(trifluoromethyl)benzenemethanol] reads “displayed activity”; that for `Nc1ccc(Cl)cc1[C@@](O)(C#CC1CC1)C(F)(F)F` [(S)-5-Chloro-α-(cyclopropylethynyl)-2-amino-α-(trifluoromethyl)benzenemethanol], “displayed activity”; that for `O=C1Nc2ccc(Cl)cc2[C@@](/C=C/C2CC2)(C(F)(F)F)O1` [E-dihydroefavirenz, (E)-Dihydroefavirenz], “M2 formation”.

The same data set, now with this note: 10 nM enzyme, 10 μM substrate, 30 min; CYP2B6 peak height set at 100%.
Take `O=C1Nc2c(O)cc(Cl)cc2[C@@](C#CC2CC2)(C(F)(F)F)O1` [8-OH EFV, 8-hydroxyefavirenz]: the “Metabolite formed by CYP2B1 as percent of metabolite formed by CYP2B6” value is approximately 48%.
